Laboratory results reported in ChEMBL document CHEMBL4477236 (ACS Med Chem Lett, 2016).
pEC50, pIC50: −log10 of the molar value. Active and inactive are the calls of the source. The rule behind the calls is not given here.

Columns and labels:
[1] = target: T1, Steroid 17-alpha-hydroxylase/17,20 lyase (Homo sapiens, UniProt P05093); test: Inhibition of CYP17 (unknown origin)
T1 sequence (P05093 whole entry): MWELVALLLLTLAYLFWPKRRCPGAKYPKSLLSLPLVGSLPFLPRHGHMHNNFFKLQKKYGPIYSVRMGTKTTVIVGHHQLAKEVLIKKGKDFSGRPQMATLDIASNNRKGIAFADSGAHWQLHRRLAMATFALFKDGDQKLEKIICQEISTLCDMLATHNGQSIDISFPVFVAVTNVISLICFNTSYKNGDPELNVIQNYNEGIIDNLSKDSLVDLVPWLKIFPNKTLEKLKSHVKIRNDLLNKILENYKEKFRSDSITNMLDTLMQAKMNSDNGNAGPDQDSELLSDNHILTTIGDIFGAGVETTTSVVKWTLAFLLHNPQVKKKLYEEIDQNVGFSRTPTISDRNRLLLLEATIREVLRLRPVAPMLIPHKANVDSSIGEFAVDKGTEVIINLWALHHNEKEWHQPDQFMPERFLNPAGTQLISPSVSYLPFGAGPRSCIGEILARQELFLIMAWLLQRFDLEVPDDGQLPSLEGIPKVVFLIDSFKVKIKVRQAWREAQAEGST
Procedure, shortened: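 CYP17 enzyme activity measured in duplicate over a range of inhibitor concentrations. IC50 read from the dose–response curve as the concentration giving 50% inhibition.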

[2] = tested on: CWR22R; test: Antitumor activity against human CWR22Rv1 cells xenografted in SCID mouse assessed as tumor growth inhibition at 0.15 mmol/kg, ip bid administered for 5 days per week relative to control; format: functional; conditions: 22Rv1, ip, 120 h, read-out: TGI
[3] = target: T2, Androgen receptor (Homo sapiens) (UniProt P10275); test: Induction of AR-V7 degradation in human CWR22Rv1 cells at 15 uM after 24 hrs by Western blot analysis; format: cell-based
T2 sequence (whole entry): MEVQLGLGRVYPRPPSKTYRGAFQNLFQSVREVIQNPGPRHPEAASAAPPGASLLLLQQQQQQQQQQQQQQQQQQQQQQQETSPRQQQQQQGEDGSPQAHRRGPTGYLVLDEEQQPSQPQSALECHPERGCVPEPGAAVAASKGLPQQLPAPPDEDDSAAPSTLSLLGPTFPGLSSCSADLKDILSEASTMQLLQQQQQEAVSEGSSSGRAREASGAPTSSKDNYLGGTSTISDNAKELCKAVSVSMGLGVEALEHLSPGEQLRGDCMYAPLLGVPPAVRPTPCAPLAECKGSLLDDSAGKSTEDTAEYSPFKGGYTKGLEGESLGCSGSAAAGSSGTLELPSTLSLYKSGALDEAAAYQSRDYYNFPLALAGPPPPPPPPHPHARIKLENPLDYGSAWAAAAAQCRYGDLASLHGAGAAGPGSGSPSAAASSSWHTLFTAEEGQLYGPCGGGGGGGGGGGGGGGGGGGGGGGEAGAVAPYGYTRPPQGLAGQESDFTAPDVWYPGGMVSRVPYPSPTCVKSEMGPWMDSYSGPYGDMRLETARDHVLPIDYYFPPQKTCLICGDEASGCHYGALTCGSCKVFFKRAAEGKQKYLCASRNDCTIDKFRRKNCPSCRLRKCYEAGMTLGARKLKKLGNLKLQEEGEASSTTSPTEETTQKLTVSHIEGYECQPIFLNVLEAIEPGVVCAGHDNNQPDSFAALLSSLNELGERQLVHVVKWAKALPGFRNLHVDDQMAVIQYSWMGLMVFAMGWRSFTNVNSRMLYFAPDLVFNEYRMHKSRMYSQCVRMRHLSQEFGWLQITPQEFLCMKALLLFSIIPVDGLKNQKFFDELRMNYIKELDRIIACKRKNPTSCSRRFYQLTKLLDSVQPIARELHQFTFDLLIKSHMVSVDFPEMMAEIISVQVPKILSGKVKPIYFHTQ
Procedure, shortened: (§1)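 CWR22Rv1 prostate cancer cells exposed to compound at 15 μM for 24 h. Protein lysates analysed by Western blot for f-AR and AR-V7 expression.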

[4] = target: T2, Androgen receptor (Homo sapiens); test: Induction of AR-V7 degradation in human CWR22Rv1 cells upto 7.5 uM after 72 hrs by Western blot analysis; format: cell-based
Procedure, shortened: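 CWR22Rv1 cells treated across 0 → 7.5 μM for 72 h. Lysates analysed by Western blot for f-AR and AR-V7. EC50 taken from dose–response curves.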

[5] = target: T2, Androgen receptor (Homo sapiens); test: Inhibition of DHT-induced androgen receptor transactivation in human LNCaP cells at 10 uM after 24 hrs by luciferase reporter gene assay relative to control; format: cell-based
Procedure, shortened: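 LNCaP cells dual-transfected with the probasin luciferase reporter AAR2-luc plus the Renilla vector pRL-null. Cells treated with compound at 10 μM for 24 h with 10 nM DHT. Luminescence read and normalized to Renilla activity. Result expressed as fold induction over unstimulated baseline. Replicates from three independent experiments.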

[6] = tested on: LNCaP; test: Antiproliferative activity against human LNCAP cells after 7 days by MTT assay; format: functional, cell-based; conditions: 168 h
Procedure, shortened: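 LNCaP cell growth measured by MTT assay. GI50, the concentration giving 50% growth inhibition, was obtained by nonlinear regression of dose–response curves pooled from at least three independent experiments; SEM < 10%.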

[7] = tested on: CWR22R; test: Antiproliferative activity against human CWR22Rv1 cells after 7 days by MTT assay; format: functional, cell-based; conditions: 22Rv1, 168 h
Procedure, shortened: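 MTT proliferation assay in CWR22Rv1 human prostate cancer cells. GI50, the concentration causing 50% growth inhibition, was read from dose–response curves.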

[8] = target: T3, Androgen receptor (Homo sapiens, UniProt P10275); test: Inhibition of DHT-induced androgen receptor transactivation in human LNCaP cells after 24 hrs by luciferase reporter gene assay relative to control; format: cell-based
T3 sequence (P10275 whole entry): T2 sequence (whole entry)

[9] = target: T2, Androgen receptor (Homo sapiens); test: Induction of full length androgen receptor degradation in human CWR22Rv1 cells at 15 uM after 24 hrs by Western blot analysis; format: cell-based; procedure, shortened: as §1

Row | Structure (SMILES) | pIC50 [1] | inhibition in vivo at 150 µmol/kg [2] [%] | Activity [3] | Activity [4] | inhibition [5] | pIC50 [6] | pIC50 [7] | pEC50 [8] | Activity [9]
1 | C[C@]12CC[C@H](O)CC1=CC[C@@H]1[C@@H]2CC[C@]2(C)C(c3cccnc3)=CC[C@@H]12 [ABIRATERONE] | 7.32 | – | – | – | – | – | – | – | –
2 | C[C@]12CC[C@H](OC(=O)n3ccnc3)CC1=CC[C@@H]1[C@@H]2CC[C@]2(C)C(n3cnc4ccccc43)=CC[C@@H]12 | – | 70 | Active | Active | – | – | – | – | –
3 | C[C@]12CCC=CC1=CC[C@@H]1[C@@H]2CC[C@]2(C)C(n3cnc4ccccc43)=CC[C@@H]12 | – | – | – | – | Active | – | – | – | –
4 | C[C@]12CC[C@H](O)CC1=CC[C@@H]1[C@@H]2CC[C@]2(C)C(n3cnc4ccccc43)=CC[C@@H]12 [GALETERONE] | 6.85 | 60 | – | – | – | 5.41 | 5.05 | – | –
5 | C[C@]12CC[C@@H]3c4ccc(O)cc4CC[C@H]3[C@@H]1CC=C2n1cnc2ccccc21 | 4.59 | – | – | – | Active | 5.41 | 6.30 | – | –
6 | COC(=O)c1ccc2c(c1)CC[C@@H]1[C@@H]2CC[C@]2(C)C(n3cnc4ccccc43)=CC[C@@H]12 | < 4.82 | – | – | – | Active | 5.16 | 5.06 | – | –
7 | C[C@]12CC[C@@H](n3ccnc3)CC1=CC[C@@H]1[C@@H]2CC[C@]2(C)C(n3cnc4ccccc43)=CC[C@@H]12 | – | – | – | – | Active | 5.05 | 5.01 | – | –
8 | C[C@]12CC[C@H](OCc3ccccc3)CC1=CC[C@@H]1[C@@H]2CC[C@]2(C)C(n3cnc4ccccc43)=CC[C@@H]12 | – | – | – | – | Active | 5.29 | 5.92 | – | –
9 | CO[C@H]1CC[C@@]2(C)C(=CC[C@@H]3[C@@H]2CC[C@]2(C)C(n4cnc5ccccc54)=CC[C@@H]32)C1 | 4.41 | – | – | – | Active | 5.06 | 5.12 | – | –
10 | C[C@]12CC[C@H](OC(=S)n3ccnc3)CC1=CC[C@@H]1[C@@H]2CC[C@]2(C)C(n3cnc4ccccc43)=CC[C@@H]12 | – | – | – | – | Active | 5.02 | 5.12 | > 7.00 | –
11 | C[C@]12CC[C@H](OCc3cccnc3)CC1=CC[C@@H]1[C@@H]2CC[C@]2(C)C(n3cnc4ccccc43)=CC[C@@H]12 | – | – | – | – | Active | 5.37 | 6.09 | – | –
12 | C[C@]12CC[C@H](n3ccnc3)CC1=CC[C@@H]1[C@@H]2CC[C@]2(C)C(n3cnc4ccccc43)=CC[C@@H]12 | 6.32 | – | Active | Active | Active | 5.79 | 5.60 | 6.72 | Active
13 | CNC(=O)c1ccc(N2C(=S)N(c3ccc(C#N)c(C(F)(F)F)c3)C(=O)C2(C)C)cc1F [ENZALUTAMIDE] | – | – | – | – | – | 5.31 | – | – | –
14 | C[C@]12CC[C@@H]3c4ccc(C(=O)O)cc4CC[C@H]3[C@@H]1CC=C2n1cnc2ccccc21 | – | – | Active | – | Active | – | – | – | –
15 | C[C@]12CC[C@H]3[C@@H](C[C@@H](n4ccnc4)C45CC4CC[C@]35C)[C@@H]1CC=C2n1cnc2ccccc21 (some centres not stated) | – | – | – | – | Active | 5.18 | 4.91 | 6.33 | –
16 | C[C@]12CC[C@H](OCc3ccncc3)CC1=CC[C@@H]1[C@@H]2CC[C@]2(C)C(n3cnc4ccccc43)=CC[C@@H]12 | < 4.82 | – | Active | Active | Active | 5.61 | 5.49 | 5.78 | Active
